Experimental findings from ChEMBL document CHEMBL1165853, “Hybrids of 3alpha-methoxyserrat-14-en-21beta-ol (PJ-1) and 3beta-methoxyserrat-14-en-21beta-ol (PJ-2) and various anti-oxidants as cancer chemopreventive agents” (Eur J Med Chem, 2010) are described below.

The structures appear in SMILES notation. Activity calls are given as the source filed them. No cut-off for these calls is given here.

The test system of data set [1] is Mus musculus. Briefly: Inhibition of DMBA-induced/TPA-promoted carcinogenesis in ICR mouse assessed as reduction of mouse bearing papillomas width at 85 nmol administered 1 hr before TPA treatment measured after 20 weeks. It counts as functional. Put shortly: (§1)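 In the two-stage mouse skin carcinogenesis model, DMBA was the initiator and TPA the promoter, and test agent was given at 85 nmol alongside DMBA/TPA. Papilloma-bearing mice (%), papillomas per mouse, and tumor length and width were followed through week 20 against a DMBA/TPA-only group.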

The species entered for data set [2] is Mus musculus. The data set is described as follows: Toxicity in ICR mouse assessed as change in body weight. It counts as organism-based. The note with it: in vivo.
The subject of data set [3] is Mus musculus. Briefly: Inhibition of DMBA-induced/TPA-promoted carcinogenesis in ICR mouse assessed as reduction of mouse bearing papillomas at 85 nmol administered 1 hr before TPA treatment measured after 20 weeks. The format is functional. The method in brief:
as §1

The test system of data set [4] is Mus musculus. Briefly: Inhibition of DMBA-induced/TPA-promoted carcinogenesis in ICR mouse assessed as reduction of mouse bearing papillomas number at 85 nmol administered 1 hr before TPA treatment measured after 20 weeks. It counts as functional. Put shortly: as §1
For data set [5], the system named is Mus musculus. Briefly: Inhibition of DMBA-induced/TPA-promoted carcinogenesis in ICR mouse assessed as reduction of mouse bearing papillomas at 85 nmol administered 1 hr before TPA treatment measured after 10 to 15 weeks. It counts as functional. The method in brief:
as §1

Data set [6] concerns Mus musculus. The data set is described as follows: Inhibition of DMBA-induced/TPA-promoted carcinogenesis in ICR mouse assessed as reduction of mouse bearing papillomas length at 85 nmol administered 1 hr before TPA treatment measured after 20 weeks. The format is functional. Put shortly:
as §1

The species named for data set [7] is Mus musculus. Briefly: Toxicity in ICR mouse assessed as inflammation. The format is organism-based. The note with it: in vivo.
The nature of data set [8]: Inhibition of TPA-induced EBV-early antigen activation in human Raji cells assessed as EA activation after 48 hrs. The format is cell-based, human gammaherpesvirus 4. The method in brief:
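Raji cells (EBV genome-carrying, virus non-producer Burkitt's lymphoma line; RPMI-1640 with 10% FBS) were seeded at 1×10⁶/mL and held 48 h at 37 °C with n-butyric acid (4 mmol), TPA (32 pmol) and test agent at 1000, 500, 100 or 10 mol ratio/32 pmol TPA. EA-positive cells were scored by indirect immunofluorescence with NPC patient serum, counting ≥500 cells, in triplicate. Results are expressed relative to the butyrate+TPA control (100%), and IC50 is given as mol ratio/32 pmol TPA.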

Data set [9] in a line: Cytotoxicity against human Raji cells assessed as cell viability at 1000 molar ratio by trypan blue staining method. It counts as cell-based. The note with it: read-out: Activity. Put shortly:
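Viability was measured by trypan blue staining of Raji cells after the 48 h, 37 °C EBV-EA induction run (n-butyric acid 4 mmol plus TPA 32 pmol), with compound at 1000 mol ratio/32 pmol TPA.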

The species named for data set [10] is Mus musculus. Briefly: Toxicity in ICR mouse assessed as lesional damage. It counts as organism-based. The note with it: in vivo.

`CO[C@H]1CC[C@@]2(C)[C@@H](CC[C@@]3(C)CC4=CC[C@H]5C(C)(C)[C@H](OC(=O)CCC(=O)Oc6ccc(-c7oc8cc(O)cc(O)c8c(=O)c7O)cc6O)CC[C@]5(C)[C@H]4CC[C@@H]32)C1(C)C`: the Activity in data set [1] was 24 mm; in [2], “Non-toxic”; in data set [6] it was 26 mm; in data set [7], “Non-toxic”; in data set [10], “Non-toxic”. Also, the results for the “inhibition (INH)” value in [3] and in data set [5] were 86.6% and 20%, respectively. Moreover, the papillomas per mouse in data set [4] was determined as 4.7 papillomas/mouse. In addition, the IC50 in [8] is given as 330 molar ratio. For the same compound, the viability at 1000 molar ratio in data set [9] was found to be 60%.

With `CO[C@H]1CC[C@@]2(C)[C@@H](CC[C@@]3(C)CC4=CC[C@H]5C(C)(C)[C@H](OC(N)=O)CC[C@]5(C)[C@H]4CC[C@@H]32)C1(C)C`, the IC50 in [8] came out at 470 molar ratio. Also, the viability at 1000 molar ratio in data set [9] stood at 60%.

For the compound `COc1cc(/C=C/C(O)=C/C(O)/C=C/c2ccc(OC(=O)CCC(=O)O[C@@H]3CC[C@]4(C)[C@H]5CC[C@H]6[C@@](C)(CC[C@H]7C(C)(C)[C@@H](OC)CC[C@@]76C)CC5=CC[C@H]4C3(C)C)c(OC)c2)ccc1OC(=O)CCC(=O)O[C@@H]1CC[C@]2(C)[C@H]3CC[C@H]4[C@@](C)(CC[C@H]5C(C)(C)[C@@H](OC)CC[C@@]54C)CC3=CC[C@H]2C1(C)C` (stereo partly drawn), the IC50 in [8] is 395 molar ratio. In addition, the viability at 1000 molar ratio in data set [9] is 60%.

`CO[C@@H]1CC[C@@]2(C)[C@@H](CC[C@@]3(C)CC4=CC[C@H]5C(C)(C)[C@H](OC(=O)CCC(=O)Oc6coc(CO)cc6=O)CC[C@]5(C)[C@H]4CC[C@@H]32)C1(C)C`: the IC50 in [8] came to 370 molar ratio. In [9], the viability at 1000 molar ratio turned out to be 70%.

With `COc1cc(/C=C/C(=O)CC(O)/C=C/c2ccc(OC(=O)CC(=O)O[C@@H]3CC[C@]4(C)[C@H]5CC[C@H]6[C@@](C)(CC[C@H]7C(C)(C)[C@@H](OC)CC[C@@]76C)CC5=CC[C@H]4C3(C)C)c(OC)c2)ccc1OC(=O)CC(=O)O[C@@H]1CC[C@]2(C)[C@H]3CC[C@H]4[C@@](C)(CC[C@H]5C(C)(C)[C@@H](OC)CC[C@@]54C)CC3=CC[C@H]2C1(C)C` (stereo partly drawn), the IC50 in data set [8] is 338 molar ratio. In addition, the viability at 1000 molar ratio in data set [9] came out at 60%.

As to `COc1cc(/C=C/C(O)=C/C(O)/C=C/c2ccc(OC(=O)CCC(=O)O[C@@H]3CC[C@]4(C)[C@H]5CC[C@H]6[C@@](C)(CC[C@H]7C(C)(C)[C@H](OC)CC[C@@]76C)CC5=CC[C@H]4C3(C)C)c(OC)c2)ccc1OC(=O)CCC(=O)O[C@@H]1CC[C@]2(C)[C@H]3CC[C@H]4[C@@](C)(CC[C@H]5C(C)(C)[C@H](OC)CC[C@@]54C)CC3=CC[C@H]2C1(C)C` (stereo partly drawn), the IC50 in data set [8] came out at 462 molar ratio. Further, in data set [9], the viability at 1000 molar ratio is 60%.

As to `CO[C@H]1CC[C@@]2(C)[C@@H](CC[C@@]3(C)CC4=CC[C@H]5C(C)(C)[C@H](OC(=O)CCC(=O)Oc6coc(CO)cc6=O)CC[C@]5(C)[C@H]4CC[C@@H]32)C1(C)C`, the IC50 in data set [8] is listed as 371 molar ratio. The viability at 1000 molar ratio in [9] was found to be 70%.

With `COc1cc(/C=C/C(O)/C=C(O)/C=C/c2ccc(OC(=O)CC(=O)O[C@@H]3CC[C@]4(C)[C@H]5CC[C@H]6[C@@](C)(CC[C@H]7C(C)(C)[C@@H](OC)CC[C@@]76C)CC5=CC[C@H]4C3(C)C)c(OC)c2)ccc1O` (stereo partly drawn), the IC50 in [8] turned out to be 358 molar ratio. For the same compound, the viability at 1000 molar ratio in [9] was 60%.

Take `CO[C@@H]1CC[C@@]2(C)[C@@H](CC[C@@]3(C)CC4=CC[C@H]5C(C)(C)[C@H](OC(=O)CCC(=O)Oc6ccc(-c7oc8cc(O)cc(O)c8c(=O)c7O)cc6O)CC[C@]5(C)[C@H]4CC[C@@H]32)C1(C)C`: the Activity in data set [1] was 25 mm; in data set [2] it was “Non-toxic”; in data set [6], 28 mm; in data set [7], “Non-toxic”; in [10], “Non-toxic”. Further, the “inhibition (INH)” value turned out to be 73.3% in data set [3] and 26.6% in [5]. In addition, the inhibition entry in data set [4] was “Active”. Besides, the IC50 in [8] is reported as 350 molar ratio. The viability at 1000 molar ratio in data set [9] was determined as 60%.

Take `CC1(C)CC[C@]2(C(=O)O)CC[C@]3(C)C(=CC[C@@H]4[C@@]5(C)CC[C@H](O)C(C)(C)[C@@H]5CC[C@]43C)[C@@H]2C1` [OLEANOLIC_ACID]: in data set [8], the IC50 is 449 molar ratio.

With `CO[C@H]1CC[C@@]2(C)[C@@H](CC[C@@]3(C)CC4=CC[C@H]5C(C)(C)[C@H](OC(=O)Nc6ccccc6)CC[C@]5(C)[C@H]4CC[C@@H]32)C1(C)C`, the IC50 in data set [8] came to 459 molar ratio. The viability at 1000 molar ratio in data set [9] came to 60%.

Consider `COc1cc(/C=C/C(O)/C=C(O)/C=C/c2ccc(OC(=O)CCC(=O)O[C@@H]3CC[C@]4(C)[C@H]5CC[C@H]6[C@@](C)(CC[C@H]7C(C)(C)[C@@H](OC)CC[C@@]76C)CC5=CC[C@H]4C3(C)C)c(OC)c2)ccc1O` (stereo partly drawn), for which the IC50 in data set [8] was 460 molar ratio. Besides, in data set [9], the viability at 1000 molar ratio was found to be 60%.

`COc1cc(/C=C/C(O)/C=C(O)/C=C/c2ccc(OC(=O)CC(=O)O[C@@H]3CC[C@]4(C)[C@H]5CC[C@H]6[C@@](C)(CC[C@H]7C(C)(C)[C@H](OC)CC[C@@]76C)CC5=CC[C@H]4C3(C)C)c(OC)c2)ccc1O` (stereo partly drawn): in [8], the IC50 came out at 354 molar ratio. Further, in data set [9], the viability at 1000 molar ratio was found to be 60%.

With `CO[C@H]1CC[C@@]2(C)[C@@H](CC[C@@]3(C)CC4=CC[C@H]5C(C)(C)[C@H](OC(=S)Nc6ccccc6)CC[C@]5(C)[C@H]4CC[C@@H]32)C1(C)C`, the IC50 in [8] was found to be 460 molar ratio. Also, in [9], the viability at 1000 molar ratio is 60%.

With `CO[C@H]1CC[C@@]2(C)[C@@H](CC[C@@]3(C)CC4=CC[C@H]5C(C)(C)[C@H](OC(=O)Nc6ccccc6Cl)CC[C@]5(C)[C@H]4CC[C@@H]32)C1(C)C`, the IC50 in data set [8] is recorded as 468 molar ratio. Also, in data set [9], the viability at 1000 molar ratio is 50%.

For the compound `CO[C@H]1CC[C@@]2(C)[C@@H](CC[C@@]3(C)CC4=CC[C@H]5C(C)(C)[C@H](OC(=O)CCl)CC[C@]5(C)[C@H]4CC[C@@H]32)C1(C)C`, the IC50 in data set [8] turned out to be 473 molar ratio. Further, the viability at 1000 molar ratio in data set [9] came out at 60%.

On to `COc1cc(/C=C/C(O)/C=C(O)/C=C/c2ccc(OC(=O)CCC(=O)O[C@@H]3CC[C@]4(C)[C@H]5CC[C@H]6[C@@](C)(CC[C@H]7C(C)(C)[C@H](OC)CC[C@@]76C)CC5=CC[C@H]4C3(C)C)c(OC)c2)ccc1O` (stereo partly drawn), for which, in data set [8], the IC50 is 393 molar ratio. Further, in data set [9], the viability at 1000 molar ratio was 60%.

In the case of `COc1cc(/C=C/C(O)=C/C(O)/C=C/c2ccc(OC(=O)CC(=O)O[C@@H]3CC[C@]4(C)[C@H]5CC[C@H]6[C@@](C)(CC[C@H]7C(C)(C)[C@H](OC)CC[C@@]76C)CC5=CC[C@H]4C3(C)C)c(OC)c2)ccc1OC(=O)CC(=O)O[C@@H]1CC[C@]2(C)[C@H]3CC[C@H]4[C@@](C)(CC[C@H]5C(C)(C)[C@H](OC)CC[C@@]54C)CC3=CC[C@H]2C1(C)C` (stereo partly drawn), the IC50 in data set [8] came to 335 molar ratio. The viability at 1000 molar ratio in data set [9] worked out at 60%.

Turning to `CO[C@H]1CC[C@@]2(C)[C@@H](CC[C@@]3(C)CC4=CC[C@H]5C(C)(C)[C@H](OC(=O)NS(=O)(=O)c6ccc(C)cc6)CC[C@]5(C)[C@H]4CC[C@@H]32)C1(C)C`, in [8], the IC50 came out at 461 molar ratio. Also, the viability at 1000 molar ratio in [9] is 60%.
